This is an account of results in PubChem BioAssay.

SMILES strings stand for the structures. Activity calls are given as the source filed them.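 How the source made its calls, unless noted: active means NADPH fluorescence slope more negative than the mean of all samples by about 3 SD, 99.7% confidence; inactive means the rest.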

Assay [1] in a line: inhibitors of TNFa-induced NFkB p65 translocation, primary screen, imaging, HUVEC, MLSMR starter and 10KST1 sets (AID 438;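 active means inhibition above 20% together with a positive visual image hit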;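 further: compound added about 3h40 before a 20 min TNFalpha stimulation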;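 on inhibition: signal is the nuclear over cytoplasmic p65 intensity ratio per well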). The note with it: HUVEC TNFa-induced p65 nuclear translocation; cell count: measured here: nuclei count (cytotoxicity indicator), at 2.08 µM; inhibition: at 2 µM, stronger effect = higher value, 0% TNFa-plus-vehicle, 100% no-TNFa wells.
The nature of assay [2]: endothelial E-selectin expression blockers – imaging, HUVEC, immunofluorescence, MLSMR starter and 10KST1 sets, primary screen (AID 487;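 active means visually confirmed hit in the image check and inhibition above 20%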;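 on inhibition: signal is fraction of cell area covered by stained E-selectin grains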;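 on nuclei count: 100% = median nuclei count of all wells on the same plate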). The note with it: HUVEC TNFalpha-induced E-selectin immunofluorescence imaging, at 2 µM; inhibition: stronger effect = higher value; nuclei count: measured here: cell number, toxicity.
The nature of assay [3]: Primary imaging screen for DUSP6 inhibitors that restore phospho-Erk in transfected HeLa cells, chemical complementation (AID 609;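 active means compounds giving at least 50% inhibition in the cell-based MKP-3 phosphatase rescue imaging test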;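 on inhibition: phospho-Erk level distribution per well compared with pooled transfected vehicle control wells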). The note with it: HeLa MKP-3 transfected, phospho-Erk imaging KS statistic, at 10 µM, cells stimulated with TPA for 15 min.
In assay [4] the target is Dual specificity protein phosphatase 6 (Homo sapiens) (UniProt Q16828). The assay is described as above. The conditions noted are these: HeLa MKP-3 transfected, phospho-Erk imaging KS statistic; at 10 µM; stronger effect = higher value; cells stimulated with TPA for 15 min.
Chain of Dual specificity protein phosphatase 6 (Homo sapiens) (Q16828 whole entry, looked up): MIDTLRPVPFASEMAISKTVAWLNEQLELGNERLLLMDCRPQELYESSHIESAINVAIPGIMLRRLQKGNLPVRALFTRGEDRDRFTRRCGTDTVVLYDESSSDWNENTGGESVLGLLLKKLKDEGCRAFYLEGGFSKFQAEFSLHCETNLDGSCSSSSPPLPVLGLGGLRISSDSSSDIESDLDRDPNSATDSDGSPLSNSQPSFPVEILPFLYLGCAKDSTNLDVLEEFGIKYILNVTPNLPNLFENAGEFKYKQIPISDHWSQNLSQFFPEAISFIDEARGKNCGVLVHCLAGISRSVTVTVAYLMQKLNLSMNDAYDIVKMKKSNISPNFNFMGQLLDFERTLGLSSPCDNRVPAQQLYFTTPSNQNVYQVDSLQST
Assay [5] addresses Voltage-gated potassium channel subunit beta-2 (Rattus norvegicus) (UniProt P62483). The assay can be described thus: inhibitors of rat Kvbeta2 reductase activity – biochemical, NADPH fluorescence, primary screen (AID 622;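 active means fluorescence slope higher than the sample average by over 3 SD, cut at about -0.22 in these data, passing the limit was not always enough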;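 further: slope of raw intensity against log time taken from 70 to 1610 s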). The note with it: recombinant KvBeta, 4-cyanobenzaldehyde reduction, at 10 µM, stronger effect = higher value.
For assay [6] the target is unchanged. The experiment in a line: enhancers of rat Kvbeta2 NADPH turnover – biochemical, NADPH fluorescence, primary screen (AID 623).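 Further: fluorescence intensity change per second fitted from 20 to 320 s.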 The note with it: Recombinant KvBeta, NADPH fluorescence decrease slope, 10 min; at 10 µM; stronger effect = lower value.
The target of assay [7] is Alpha-2C adrenergic receptor (Homo sapiens) (UniProt P18825). The experiment in a line: compounds altering alpha2C-coupled GIRK flux – cell-based, HEK293 alpha2C/GIRK1/2, thallium flux, primary screen (AID 624;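 active means fluorescence slope after compound addition differing from the mean of all screened samples at 99.7% confidence, in either direction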;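 further: slope of fluorescence ratio to pre-addition baseline per second over 15 to 24 s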). The note with it: thallium flux BTC fluorescence, at 10 µM, actives lie on both sides.
Chain of Alpha-2C adrenergic receptor (Homo sapiens) (P18825 whole entry, looked up): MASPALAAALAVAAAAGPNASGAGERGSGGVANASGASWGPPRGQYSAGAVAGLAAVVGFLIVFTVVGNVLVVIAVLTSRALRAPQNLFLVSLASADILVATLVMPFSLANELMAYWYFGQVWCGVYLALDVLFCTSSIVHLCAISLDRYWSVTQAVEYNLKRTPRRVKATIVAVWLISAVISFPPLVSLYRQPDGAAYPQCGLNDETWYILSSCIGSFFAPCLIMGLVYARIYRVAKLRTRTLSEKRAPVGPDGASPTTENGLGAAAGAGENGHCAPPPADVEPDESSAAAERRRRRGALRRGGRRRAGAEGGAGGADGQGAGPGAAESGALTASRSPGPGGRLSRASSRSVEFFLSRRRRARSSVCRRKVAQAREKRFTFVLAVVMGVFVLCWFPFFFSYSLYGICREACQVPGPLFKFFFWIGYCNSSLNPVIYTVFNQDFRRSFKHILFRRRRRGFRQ
A short description of assay [8]: inhibitors of larval lipid processing in zebrafish, primary screen, whole organism, PED6 fluorescence, gall bladder and intestine (AID 686;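 active means a full or partial loss of lipid-probe fluorescence in the fish gall bladder, intestine or both, judged by eye; inactive means no fluorescence loss, or compound toxic to the fish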;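 further: larvae 5 to 7 days old with five fish per well; signal comes from phospholipase A2 cleavage of quenched PED6 carried via bile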). The conditions noted are these: Zebrafish larvae PED6 lipid processing, fluorescence scoring; screened at 20 µM (by protocol). The gist of the method: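 system = live zebrafish larvae aged 5-7 days, whole organism | probe or stimulus = ingested quenched lipid PED6 at 100 nM | doses = 20 µM single dose | timing = overnight exposure | detection = fluorescence microscopy with visual scoring of gall bladder and intestine | read-out = visual per-well fluorescence inhibition score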

Assay [9] can be described thus: loss of swimming-algae plug formation – whole organism, Chlamydomonas reinhardtii, WT vs cilia-less mutant, absorbance, 96-well, primary screen (AID 463189;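 active means inhibition at or above 50% relative to wild type and mutant plate controls; inactive means inhibition below 50%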;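 further: 0% = wild type cc124 cells in DMSO and 100% = ciliumless bld1 mutant cells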). The note with it: Chlamydomonas reinhardtii gravitaxis, OD600 absorbance, 2 days; at 10 µM; stronger effect = higher value.
Setting [10] is: measured here: cell density z-score.
Where [11] appears, read: measured here: nuclear c-Myc green intensity z-score.
The mark [12] stands for this setting: measured here: nuclear pErk red intensity z-score, stronger effect = higher value.

Chain of Voltage-gated potassium channel subunit beta-2 (Rattus norvegicus) (P62483 whole entry, looked up): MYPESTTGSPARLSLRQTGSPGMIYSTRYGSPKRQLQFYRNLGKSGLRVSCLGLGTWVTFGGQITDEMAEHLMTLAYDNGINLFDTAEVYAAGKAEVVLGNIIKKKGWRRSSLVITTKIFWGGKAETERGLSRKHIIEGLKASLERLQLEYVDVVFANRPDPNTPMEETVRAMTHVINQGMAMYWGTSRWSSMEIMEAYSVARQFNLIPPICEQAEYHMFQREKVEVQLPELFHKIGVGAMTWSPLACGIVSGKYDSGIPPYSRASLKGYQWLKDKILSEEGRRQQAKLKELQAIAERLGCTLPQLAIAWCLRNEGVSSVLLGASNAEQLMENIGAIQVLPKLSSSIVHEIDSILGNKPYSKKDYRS

For `N#CC(C(=O)NC1CCCCC1)c1nc2ccccc2nc1N1CCN(c2ccccc2F)CC1` (stereo unspecified), in assay [1], the cell count worked out at 449. Besides, the inhibition was 6.9% (inactive) in assay [1], -71.6% (inactive) in assay [2], 7.83% (inactive) in assay [4] and 1.07% (inactive) in assay [9]. This molecule yielded a nuclei count in [2] of 150%. Further, the z-score is 0.949 in assay [3] (setting [10]), -0.507 in [3] (setting [11]) and 0.00921 in [3] (setting [12]). Also, the fluorescence slope in assay [5] is -0.432 (inactive). Also, the NADPH fluorescence slope in [6] is -1.4e-05 (inactive). For the same molecule, the slope in [7] was 0.00608 (inactive). Also, the molecule was classed as inactive in [8].
Regarding `CN1CCN(C(=O)CSc2nc(-c3cccs3)ccc2C#N)CC1`, the cell count in assay [1] came to 625. Also, the inhibition in [1] was -11.3% (inactive); in [2] it was 21.9% (inactive); in assay [4], 6.04% (inactive); in assay [9] it was 21.2% (inactive). The nuclei count in [2] was found to be 138%. Moreover, the z-score is -0.668 in [3] (setting [10]), -0.886 in assay [3] (setting [11]) and -0.831 in assay [3] (setting [12]). For the same molecule, the fluorescence slope in assay [5] is -0.299 (inactive). Besides, the NADPH fluorescence slope in assay [6] is -1.3e-05 (inactive). Further, in assay [7], the slope was 0.00609 (inactive). In [8], the result was inactive.
Consider `COc1ccc(/C(O)=C2/C(=O)C(=O)N(CCCN(C)C)C2c2cccc(Cl)c2)cc1OC` (stereo unspecified), for which the cell count in assay [1] came to 382. The inhibition was -1.1% (inactive) in assay [1], -135% (inactive) in [2], 3.66% (inactive) in assay [4] and 0.268% (inactive) in assay [9]. In assay [2], this molecule returned a nuclei count of 155%. Also, the z-score is -1.5 in assay [3] (setting [10]), 0.328 in assay [3] (setting [11]) and 0.495 in assay [3] (setting [12]). For the same molecule, the fluorescence slope in assay [5] is -0.393 (inactive). Further, in [6], the NADPH fluorescence slope is -5.4e-05 (inactive). In assay [7], the slope was 0.00697 (inactive). The molecule was classed as inactive in [8].
Take `O=C(NC1CCCCC1)N1CCSC1=Nc1ccccc1`: the cell count in assay [1] is 490. For the same molecule, the inhibition in [1] is -27.8% (inactive); in [2], -420% (inactive); in assay [4] it was 24.4% (inactive); in assay [9] it was 11.3% (inactive). This molecule showed a nuclei count in assay [2] of 202%. Further, the figures for the z-score in assay [3] (setting [10]), in [3] (setting [11]) and in assay [3] (setting [12]) were 0.92, -1.53 and 0.173, respectively. For the same molecule, in assay [5], the fluorescence slope is -0.495 (inactive). Further, the NADPH fluorescence slope in assay [6] was -9.6e-05 (inactive). Moreover, the slope in [7] was 0.00417 (inactive). For the same molecule, the outcome in assay [8] was inactive.
With `COC(=O)CCc1c(C)[nH]c(C(=O)OCc2ccccc2)c1C`, the cell count in assay [1] is 596. For the same molecule, the inhibition is -4.1% (inactive) in assay [1], -34% (inactive) in assay [2], -5.89% (inactive) in assay [4] and -0.974% (inactive) in assay [9]. In assay [2], the nuclei count is 179%. Also, the results for the z-score in assay [3] (setting [10]), in [3] (setting [11]) and in assay [3] (setting [12]) were -1.2, -0.0699 and 0.772, respectively. In [5], the fluorescence slope is -0.487 (inactive). The NADPH fluorescence slope in assay [6] is -0.00013 (inactive). The slope in [7] is 0.00445 (inactive). For the same molecule, the outcome in [8] was inactive.
Regarding `COc1ccc(Oc2nc3c(c(=O)n(C)c(=O)n3C)n2Cc2cccc(OC)c2)cc1`, in assay [1], the cell count turned out to be 468. In addition, the inhibition in assay [1] is -1.9% (inactive); in assay [2], -260% (inactive); in assay [4], 26% (inactive); in [9], 31.4% (inactive). In assay [2], this molecule had a nuclei count of 162%. For the same molecule, the values for the z-score in [3] (setting [10]), in assay [3] (setting [11]) and in assay [3] (setting [12]) were 1.97, -0.65 and -2.21, respectively. Moreover, in [5], the fluorescence slope was -0.295 (inactive). Further, in assay [6], the NADPH fluorescence slope was -1.2e-05 (inactive). In addition, in [7], the slope is 0.00507 (inactive). In addition, the outcome in assay [8] was inactive.
As to `COC(=O)c1sc(NC(C)=O)c(C(=O)OC)c1C`, the cell count in [1] is 633. Moreover, the inhibition in assay [1] was -13.3% (inactive); in [2], 4.8% (inactive); in [4], 6.04% (inactive); in [9], -1.51% (inactive). The same molecule yielded a nuclei count in assay [2] of 154%. The z-score was 1.36 in [3] (setting [10]), -0.117 in assay [3] (setting [11]) and -1.37 in assay [3] (setting [12]). Besides, in [5], the fluorescence slope is -0.516 (inactive). Also, in assay [6], the NADPH fluorescence slope is -9.3e-05 (inactive). Moreover, the slope in assay [7] was 0.00594 (inactive). Besides, the call in [8] was inactive.

By inhibition is commonly meant the drop in the measured response relative to a control, in per cent.
